Measured values from ChEMBL document CHEMBL5661966, “Aurora B couples chromosome alignment with anaphase by targeting BubR1, Mad2, and Cenp-E to kinetochores” (J Cell Biol, 2003).
Activity calls are given as the source filed them. The calls are words filed in the database; no cut-off is given here.

Columns and labels:
[1] = system: HeLa; experiment: Induction of cell cycle arrest in human HeLa cells assessed as mitotic index measured after 6 hrs relative to control; assay type: functional
[2] = system: HeLa; experiment: Induction of cell cycle arrest in human HeLa cells assessed as increase in cyclin B1 level measured after 2 hrs by immunoblot analysis; assay type: functional, cell-based
Procedure, shortened: (§1)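 Mitotic HeLa cells were collected by selective detachment after a 12-h nocodazole block, washed free of nocodazole, and replated in the drug combinations. Cells were harvested at set times. Mitotic index was scored by MPM-2 reactivity, cyclin B1 was measured by immunoblot, and DNA content was read as histograms.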

[3] = system: HeLa; experiment: Induction of mitosis in human HeLa cells assessed as cyclin B1 level at 18 hrs by flow cytometric analysis; assay type: functional, cell-based
[4] = system: DLD-1; experiment: Induction of cell cycle arrest in human DLD-1 cells assessed as accumulation of cells at mitotic stage upto 6 hrs by SEM analysis; assay type: functional, cell-based
[5] = system: HeLa; experiment: Induction of cell cycle arrest in human HeLa cells assessed as accumulation of cells at mitotic stage measured after 2 hrs; assay type: functional, cell-based; procedure, shortened: as §1
[6] = Inhibition of reassociation of kinetochore with BubR1 in human DLD-1 cells assessed as BubR1/ACA fluorescence ratio measured for 40 mins (reference value: 2.23+/-1.21); assay type: functional
[7] = Inhibition of reassociation of kinetochore with BubR1 in human DLD-1 cells assessed as inter-kinetochore distance measured for 40 mins (reference value: 0.89+/-0.20 uM); assay type: functional
[8] = system: HeLa; experiment: Induction of cell cycle arrest in human HeLa cells assessed as increase in cyclin B1 level measured after 1 hr by immunoblot analysis; assay type: functional, cell-based; procedure, shortened: as §1
[9] = system: HeLa; experiment: Induction of mitosis in human HeLa cells assessed as peaked mitotic index at 10 hrs by flow cytometric analysis; assay type: functional, cell-based
[10] = molecular target: Mitotic checkpoint serine/threonine-protein kinase BUB1 beta (Homo sapiens) (UniProt O60566); experiment: Inhibition of BubR1 immunoprecipitate phosphorylation in mitotic human HeLa cells released from G1/S blocks; assay type: cell-based
[11] = system: DLD-1; experiment: Effect on human DLD-1 cells assessed as localization of survivin to centromere measured after 1 hr by immunofluorescence imaging analysis; assay type: functional, cell-based
[12] = system: DLD-1; experiment: Inhibition of chromosome alignment in human DLD-1 cells assessed as abnormal chromosome appearance upto 6 hrs; assay type: functional, cell-based
[13] = system: HeLa; experiment: Induction of cell cycle arrest in 12 hrs nocodazole block pretreated human HeLa cells assessed as mitotic stage exit in presence of nocodazole measured after 4 hrs; assay type: functional, cell-based
Procedure, shortened: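 HeLa cells were held in a nocodazole block for 2 or 12 h, and mitotic cells were harvested. They were replated in nocodazole alone or nocodazole plus test drug. Mitotic index was scored by MPM-2 reactivity after 4 h.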

[14] = system: DLD-1; experiment: Effect on human DLD-1 cells assessed as reduction in kinetochore bound BubR1 measured after 1 hr by immunofluorescence imaging analysis; assay type: functional, cell-based
[15] = system: DLD-1; experiment: Effect on human DLD-1 cells assessed as reduction in kinetochore bound CenP-E measured after 1 hr by immunofluorescence imaging analysis; assay type: functional, cell-based
[16] = molecular target: Mitotic checkpoint serine/threonine-protein kinase BUB1 beta (Homo sapiens) (UniProt O60566); experiment: Inhibition of BubR1 phosphorylation in mitotic human HeLa cells released from G1/S blocks by immunoblotting analysis; assay type: cell-based
[17] = system: DLD-1; experiment: Effect on human DLD-1 cells assessed as reduction in fluorescence intensity of kinetochore bound BubR1/ACA ratio in presence of nocodazole measured by immunofluorescence imaging analysis relative to control; assay type: functional; parameters: scale not given: the % may be the effect or the level left
[18] = system: DLD-1 (Homo sapiens); experiment: Effect on paclitaxel pretreated human DLD-1 cells assessed as compromising of microtubule polymerization induced spindle check point function
[19] = system: hTERT-HME1; experiment: Induction of endoreduplication in human HME cells measured after 48 hrs; assay type: functional, cell-based
[20] = system: A549; experiment: Induction of endoreduplication in human A549 cells measured after 48 hrs; assay type: functional, cell-based
[21] = system: DLD-1; experiment: Inhibition of chromosome alignment in human DLD-1 cells assessed as reduction of metaphase and anaphase spindle proportion for 1 hr; assay type: functional, cell-based
[22] = molecular target: Mitotic checkpoint serine/threonine-protein kinase BUB1 beta (Homo sapiens) (UniProt O60566); experiment: Inhibition of BubR1 phosphorylation in mitotic human HeLa cells released from G1/S blocks in presence of nocodazole by immunoblotting analysis; assay type: cell-based
[23] = system: DLD-1; experiment: Effect on human DLD-1 cells assessed as localization of Aurora B to centromere measured after 1 hr by immunofluorescence imaging analysis; assay type: functional, cell-based
[24] = system: DLD-1; experiment: Effect on human DLD-1 cells assessed as reduction in kinetochore bound Mad2 measured after 1 hr by immunofluorescence imaging analysis; assay type: functional, cell-based
[25] = system: DLD-1; experiment: Inhibition of sister chromatid separation in human DLD-1 cells; assay type: functional, cell-based
[26] = system: HeLa; experiment: Effect on nocodazole pretreated human HeLa cells assessed as compromising of microtubule polymerization induced spindle check point function; assay type: functional, cell-based

Mitotic checkpoint serine/threonine-protein kinase BUB1 beta (Homo sapiens), sequence (O60566 whole entry): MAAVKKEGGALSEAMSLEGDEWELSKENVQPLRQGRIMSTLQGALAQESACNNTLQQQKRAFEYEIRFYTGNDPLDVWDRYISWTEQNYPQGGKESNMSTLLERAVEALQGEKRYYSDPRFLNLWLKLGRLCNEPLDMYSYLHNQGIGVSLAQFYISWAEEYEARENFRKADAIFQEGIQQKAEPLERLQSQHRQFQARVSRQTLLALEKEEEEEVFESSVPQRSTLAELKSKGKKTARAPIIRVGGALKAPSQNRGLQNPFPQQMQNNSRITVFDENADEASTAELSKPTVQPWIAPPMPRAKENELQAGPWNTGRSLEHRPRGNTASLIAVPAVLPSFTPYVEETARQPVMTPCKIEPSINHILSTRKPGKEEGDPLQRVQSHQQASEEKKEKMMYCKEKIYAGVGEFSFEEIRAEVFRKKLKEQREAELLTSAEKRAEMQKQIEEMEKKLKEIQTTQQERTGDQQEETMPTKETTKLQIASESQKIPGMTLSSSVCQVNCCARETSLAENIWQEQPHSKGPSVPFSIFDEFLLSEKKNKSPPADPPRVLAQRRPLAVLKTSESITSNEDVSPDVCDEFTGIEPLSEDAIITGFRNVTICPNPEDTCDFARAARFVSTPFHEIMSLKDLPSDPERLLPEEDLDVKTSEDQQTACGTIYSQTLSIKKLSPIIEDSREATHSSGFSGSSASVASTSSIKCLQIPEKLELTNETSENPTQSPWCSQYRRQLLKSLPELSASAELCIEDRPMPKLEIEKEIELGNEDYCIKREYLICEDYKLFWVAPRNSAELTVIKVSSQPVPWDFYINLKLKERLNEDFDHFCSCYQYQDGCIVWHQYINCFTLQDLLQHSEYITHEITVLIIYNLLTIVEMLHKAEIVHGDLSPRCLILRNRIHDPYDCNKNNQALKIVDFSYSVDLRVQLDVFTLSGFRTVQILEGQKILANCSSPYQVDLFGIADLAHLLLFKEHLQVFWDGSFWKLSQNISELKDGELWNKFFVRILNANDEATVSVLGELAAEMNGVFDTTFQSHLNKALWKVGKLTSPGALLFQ

SMILES: COC(=O)Nc1nc2cc(C(=O)c3cccs3)ccc2[nH]1 [NOCODAZOLE]
- Activity [1]: ~25%
- Activity [2]: Active
- Activity [3]: Active
- Activity [4]: Active
- Activity [5]: Active

SMILES: CC(=O)O[C@H]1C(=O)[C@@]2(C)[C@H]([C@H](OC(=O)c3ccccc3)[C@]3(O)C[C@H](OC(=O)[C@H](O)[C@@H](NC(=O)c4ccccc4)c4ccccc4)C(C)=C1C3(C)C)[C@]1(OC(C)=O)CO[C@@H]1C[C@@H]2O [PACLITAXEL]
- Activity [1]: ~25%
- Activity [6]: 3.86
- inter-kinetochore distance [7]: 0.58 µm

SMILES: COc1cc2c(Nc3ccc(NC(=O)c4ccccc4)cc3)ncnc2cc1OCCCN1CCOCC1
- Activity [8]: Active
- Activity [3]: Active
- Activity [9]: Active
- inhibition [10]: inactive
- Activity [11]: Active
- inhibition [12]: Active
- Activity [13]: Active
- Activity [14]: Active
- Activity [15]: Active
- inhibition [16]: Active
- Activity [17]: 0%
- Activity [4]: Active
- Activity [18]: Active
- Activity [19]: Active
- Activity [20]: Active
- inhibition [21]: Active
- inhibition [22]: Active
- Activity [23]: Active
- Activity [24]: Active
- inhibition [25]: inactive
- Activity [26]: Active
